# ChEMBL document CHEMBL1135850, “P1 Phenethyl peptide boronic acid inhibitors of HCV NS3 protease” (Bioorg Med Chem Lett, 2002)
# Peptide text beside a SMILES is read from it. * marks the point of attachment. X5 = Cc1ccc(CC[C@H](N*)B2O[C@@H]3C[C@@H]4C[C@@H](C4(C)C)[C@]3(C)O2)c(C)c1; X7 = Cc1ccc(C)c(CC[C@H](N*)B2O[C@@H]3C[C@@H]4C[C@@H](C4(C)C)[C@]3(C)O2)c1; X2 = Cc1ccccc1CC[C@H](N*)B1O[C@@H]2C[C@@H]3C[C@@H](C3(C)C)[C@]2(C)O1
# Tests used:
# [1] = target: NS3 (Hepatitis C virus, UniProt A3EZJ3); assay: Inhibitory concentration against Hepatitis C virus NS3 protease; design: species or system Hepacivirus hominis
# In short: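 Continuous fluorescence assay with 4 nM NS3 protease plus NS4A cofactor peptide, in 50 mM Tris pH 7.0, 5 mM DTT, 50% glycerol, 2% CHAPS. Serially diluted inhibitors, given as boronic acid pinanediol esters, were preincubated with enzyme for 15 min. The reaction was started with the FRET ester substrate Ac-DED(EDANS)EEAbuψ[COO]ASK(DABCYL)-NH2 at ambient temperature and read at excitation 360 nm, emission 530 nm.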
# [2] = target: T1, Neutrophil elastase (Homo sapiens, UniProt P08246); assay: Inhibitory concentration against Human leukocyte Elastase
# T1 sequence (P08246 whole entry): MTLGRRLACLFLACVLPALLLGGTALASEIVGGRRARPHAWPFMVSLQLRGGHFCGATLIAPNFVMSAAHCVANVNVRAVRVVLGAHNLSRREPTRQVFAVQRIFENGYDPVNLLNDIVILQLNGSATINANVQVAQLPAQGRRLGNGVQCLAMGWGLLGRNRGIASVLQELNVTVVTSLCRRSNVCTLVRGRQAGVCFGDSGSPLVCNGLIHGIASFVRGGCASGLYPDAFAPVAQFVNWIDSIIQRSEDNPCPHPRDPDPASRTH
# In short: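 Human neutrophil elastase (stock 1 mg/mL in PBS with 10% glycerol) with MeO-Suc-Ala-Ala-Pro-Val-p-nitroanilide substrate in PBS at room temperature, DMSO ≤2%. Inhibitors were tested as pinanediol esters. Substrate hydrolysis was followed at 405 nm to derive kinetic parameters.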
IC50 [1] [nM],IC50 [2] [nM],Compound
530,–,Cc1ccc(CC[C@H](NC(=O)[C@@H]2CCCN2C(=O)[C@@H](NC(=O)[C@@H](NC(=O)[C@H](CCC(=O)O)NC(=O)[C@@H](N)CC(=O)O)C(C)C)C(C)C)B2O[C@@H]3C[C@@H]4C[C@@H](C4(C)C)[C@]3(C)O2)c(C)c1 (H-DEVVP-X5)
820,–,Cc1ccccc1CC[C@H](NC(=O)[C@@H]1CCCN1C(=O)[C@@H](NC(=O)[C@@H](NC(=O)[C@H](CCC(=O)O)NC(=O)[C@@H](N)CC(=O)O)C(C)C)C(C)C)B1O[C@@H]2C[C@@H]3C[C@@H](C3(C)C)[C@]2(C)O1 (H-DEVVP-X2)
–,450,CC(C)c1ccc(CC[C@H](NC(=O)[C@H]2CCCN2C(=O)[C@@H](NC(=O)[C@@H](NC(=O)[C@H](CCC(=O)O)NC(=O)[C@@H](N)CC(=O)O)C(C)C)C(C)C)B2O[C@@H]3C[C@@H]4C[C@@H](C4(C)C)[C@]3(C)O2)cc1
–,1600,CC(C)[C@H](NC(=O)[C@H](CCC(=O)O)NC(=O)[C@@H](N)CC(=O)O)C(=O)N[C@H](C(=O)N1CCC[C@@H]1C(=O)N[C@@H](CCc1ccc(Br)cc1)B1O[C@@H]2C[C@@H]3C[C@@H](C3(C)C)[C@]2(C)O1)C(C)C
–,900,CC(C)[C@H](NC(=O)[C@H](CCC(=O)O)NC(=O)[C@@H](N)CC(=O)O)C(=O)N[C@H](C(=O)N1CCC[C@@H]1C(=O)N[C@@H](CCc1ccc(O)cc1)B1O[C@@H]2C[C@@H]3C[C@@H](C3(C)C)[C@]2(C)O1)C(C)C
–,220,CC(C)[C@H](NC(=O)[C@H](CCC(=O)O)NC(=O)[C@@H](N)CC(=O)O)C(=O)N[C@H](C(=O)N1CCC[C@@H]1C(=O)N[C@@H](CCc1ccc(Oc2ccccc2)cc1)B1O[C@@H]2C[C@@H]3C[C@@H](C3(C)C)[C@]2(C)O1)C(C)C
–,20,CC[C@H](NC(=O)[C@H]1CCCN1C(=O)[C@@H](NC(=O)[C@@H](NC(=O)[C@H](CCC(=O)O)NC(=O)[C@@H](N)CC(=O)O)C(C)C)C(C)C)B1O[C@@H]2C[C@@H]3C[C@@H](C3(C)C)[C@]2(C)O1
–,5700,Cc1cccc(CC[C@H](NC(=O)[C@H]2CCCN2C(=O)[C@@H](NC(=O)[C@@H](NC(=O)[C@H](CCC(=O)O)NC(=O)[C@@H](N)CC(=O)O)C(C)C)C(C)C)B2O[C@@H]3C[C@@H]4C[C@@H](C4(C)C)[C@]3(C)O2)c1
–,400,CC(C)[C@H](NC(=O)[C@H](CCC(=O)O)NC(=O)[C@@H](N)CC(=O)O)C(=O)N[C@H](C(=O)N1CCC[C@@H]1C(=O)N[C@@H](CCc1ccc(C2CCCCC2)cc1)B1O[C@@H]2C[C@@H]3C[C@@H](C3(C)C)[C@]2(C)O1)C(C)C
–,5000,Cc1ccc(CC[C@H](NC(=O)[C@H]2CCCN2C(=O)[C@@H](NC(=O)[C@@H](NC(=O)[C@H](CCC(=O)O)NC(=O)[C@@H](N)CC(=O)O)C(C)C)C(C)C)B2O[C@@H]3C[C@@H]4C[C@@H](C4(C)C)[C@]3(C)O2)cc1
–,400,CC(C)[C@H](NC(=O)[C@H](CCC(=O)O)NC(=O)[C@@H](N)CC(=O)O)C(=O)N[C@H](C(=O)N1CCC[C@@H]1C(=O)N[C@@H](CCCCc1ccccc1)B1O[C@@H]2C[C@@H]3C[C@@H](C3(C)C)[C@]2(C)O1)C(C)C
–,560,COc1ccc(CC[C@H](NC(=O)[C@H]2CCCN2C(=O)[C@@H](NC(=O)[C@@H](NC(=O)[C@H](CCC(=O)O)NC(=O)[C@@H](N)CC(=O)O)C(C)C)C(C)C)B2O[C@@H]3C[C@@H]4C[C@@H](C4(C)C)[C@]3(C)O2)cc1
–,1400,CC(C)[C@H](NC(=O)[C@H](CCC(=O)O)NC(=O)[C@@H](N)CC(=O)O)C(=O)N[C@H](C(=O)N1CCC[C@@H]1C(=O)N[C@@H](CCc1ccc(Cl)cc1)B1O[C@@H]2C[C@@H]3C[C@@H](C3(C)C)[C@]2(C)O1)C(C)C
–,1800,CC(C)[C@H](NC(=O)[C@H](CCC(=O)O)NC(=O)[C@@H](N)CC(=O)O)C(=O)N[C@H](C(=O)N1CCC[C@@H]1C(=O)N[C@@H](CCc1ccc(C(F)(F)F)cc1)B1O[C@@H]2C[C@@H]3C[C@@H](C3(C)C)[C@]2(C)O1)C(C)C
1000,–,Cc1ccc(C)c(CC[C@H](NC(=O)[C@@H]2CCCN2C(=O)[C@@H](NC(=O)[C@@H](NC(=O)[C@H](CCC(=O)O)NC(=O)[C@@H](N)CC(=O)O)C(C)C)C(C)C)B2O[C@@H]3C[C@@H]4C[C@@H](C4(C)C)[C@]3(C)O2)c1 (H-DEVVP-X7)
